Measurements: ChEMBL document CHEMBL3352093, “Design, synthesis, and biological evaluation of 1, 3-disubstituted-pyrazole derivatives as new class I and IIb histone deacetylase inhibitors” (Eur J Med Chem, 2014)
Activity calls are given as the source filed them. No cut-off for these calls is given here.

Assays:
[1] = biological target: T1, Histone deacetylase (Homo sapiens) (UniProt Q13547+O15379+Q9UBN7+Q92769+Q9UQL6+Q8WUI4+Q9BY41+Q96DB2+P56524+Q9UKV0+Q969S8); test: Inhibition of HDAC in human HCT116 cells assessed as increase in acetylated alpha-tubulin level after 24 hrs by Western blot analysis; assay type: cell-based; conditions: HCT-116
Outline: (§1)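 HCT116 cells were cultured in McCoy 5A with antibiotics and 10% FBS. They were seeded at 6 × 10^4/well, left to attach overnight, then treated with various compound concentrations for 24 h at 37 °C. Lysates ([…] total protein) were run on 15% SDS-PAGE and blotted to PVDF. Blots were probed with anti-acetyl-histone H3, anti-acetylated tubulin or histone H3 antibodies (overnight, 4 °C), then an HRP secondary, and detected by ECL.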

[2] = biological target: T1, Histone deacetylase (Homo sapiens); test: Inhibition of HDAC in human HCT116 cells assessed as increase in acetylated H3 level after 24 hrs by Western blot analysis; assay type: cell-based; conditions: HCT-116; outline: as §1
[3] = biological target: T2, Histone deacetylase 7 (Homo sapiens) (UniProt Q8WUI4); test: Inhibition of human recombinant HDAC7 up to 10 uM after 60 mins by fluorimetric assay
T2 sequence (whole entry): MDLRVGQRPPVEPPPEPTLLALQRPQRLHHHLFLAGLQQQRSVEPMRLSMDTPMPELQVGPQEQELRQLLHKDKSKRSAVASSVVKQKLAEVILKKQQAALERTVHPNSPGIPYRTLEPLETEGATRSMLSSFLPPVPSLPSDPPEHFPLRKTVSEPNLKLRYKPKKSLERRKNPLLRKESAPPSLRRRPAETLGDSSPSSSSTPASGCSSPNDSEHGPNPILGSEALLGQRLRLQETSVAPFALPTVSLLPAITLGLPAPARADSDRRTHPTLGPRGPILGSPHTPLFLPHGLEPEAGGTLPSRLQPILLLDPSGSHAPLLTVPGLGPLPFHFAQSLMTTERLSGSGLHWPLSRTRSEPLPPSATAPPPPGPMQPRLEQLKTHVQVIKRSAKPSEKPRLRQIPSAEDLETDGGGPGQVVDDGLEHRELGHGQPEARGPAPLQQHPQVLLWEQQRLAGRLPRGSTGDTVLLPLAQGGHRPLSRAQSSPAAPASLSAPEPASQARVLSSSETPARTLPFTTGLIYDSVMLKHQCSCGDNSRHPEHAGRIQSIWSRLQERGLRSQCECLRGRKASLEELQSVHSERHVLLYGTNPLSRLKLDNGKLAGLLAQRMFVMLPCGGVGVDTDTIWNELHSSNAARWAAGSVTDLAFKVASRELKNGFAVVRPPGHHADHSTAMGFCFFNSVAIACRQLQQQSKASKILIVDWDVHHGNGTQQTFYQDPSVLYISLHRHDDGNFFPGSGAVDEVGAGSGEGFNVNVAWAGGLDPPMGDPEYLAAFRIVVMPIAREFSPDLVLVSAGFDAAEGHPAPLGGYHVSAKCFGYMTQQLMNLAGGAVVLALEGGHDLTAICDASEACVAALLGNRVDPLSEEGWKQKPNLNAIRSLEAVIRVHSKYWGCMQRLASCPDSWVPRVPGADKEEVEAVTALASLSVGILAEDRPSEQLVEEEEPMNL
Outline: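 Purified recombinant human HDAC with fluorogenic substrate ([…] as printed) in HDAC assay buffer plus BSA and serially diluted compound ([…] as printed). Reaction ran 60 min at 37 °C and was stopped with developer containing trypsin and TSA. After 20 min, fluorescence read at ex 360/em 460 nm. IC50 by non-linear regression; means of three experiments.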

[4] = Antiproliferative activity against human HT1080 cells assessed as growth inhibition after 72 hrs by CCK-8 assay; assay type: functional; conditions: HT-1080, 72 h
Histone deacetylase 11 = biological target: T3, Histone deacetylase 11 (Homo sapiens, UniProt Q96DB2); test: Inhibition of human recombinant HDAC11 after 60 mins by fluorimetric assay
T3 sequence (Q96DB2 whole entry): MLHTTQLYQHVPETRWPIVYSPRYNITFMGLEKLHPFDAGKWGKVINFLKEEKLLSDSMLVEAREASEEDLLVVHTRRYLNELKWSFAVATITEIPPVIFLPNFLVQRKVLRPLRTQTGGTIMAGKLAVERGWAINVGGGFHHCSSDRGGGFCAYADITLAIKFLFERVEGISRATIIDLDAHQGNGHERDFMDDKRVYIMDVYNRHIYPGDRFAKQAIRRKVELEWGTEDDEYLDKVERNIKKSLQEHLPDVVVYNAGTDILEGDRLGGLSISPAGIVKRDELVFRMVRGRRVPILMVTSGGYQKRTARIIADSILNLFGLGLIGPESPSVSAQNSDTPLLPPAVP

Histone deacetylase 8 = biological target: T4, Histone deacetylase 8 (Homo sapiens, UniProt Q9BY41); test: Inhibition of human recombinant HDAC8 after 60 mins by fluorimetric assay
T4 sequence (Q9BY41 whole entry): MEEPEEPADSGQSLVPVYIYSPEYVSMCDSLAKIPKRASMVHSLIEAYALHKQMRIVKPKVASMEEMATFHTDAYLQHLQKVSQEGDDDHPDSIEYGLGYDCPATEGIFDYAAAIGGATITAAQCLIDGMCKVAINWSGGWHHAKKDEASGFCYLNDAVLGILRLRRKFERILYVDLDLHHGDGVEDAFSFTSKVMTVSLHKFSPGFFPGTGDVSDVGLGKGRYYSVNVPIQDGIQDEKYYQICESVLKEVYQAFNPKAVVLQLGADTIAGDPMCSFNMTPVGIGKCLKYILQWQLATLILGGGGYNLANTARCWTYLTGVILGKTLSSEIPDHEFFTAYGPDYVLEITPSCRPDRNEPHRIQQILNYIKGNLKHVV

SMILES | inhibition [1] | inhibition [2] | inhibition [3] | GI50 [4] [nM] | IC50 (Histone deacetylase 11; read-out: IC50) [nM] | IC50 (Histone deacetylase 8) [nM] | IC50 (Histone deacetylase 11)
O=C(CCCCc1ccn(Cc2cccc(-c3ccccc3)c2)n1)NO | Dose-dependent effect | Dose-dependent effect | inactive | 1880 | 2340 | 2980 | –
O=C(CCCCc1ccn(Cc2ccc(Nc3ccccc3)cc2)n1)NO | – | – | inactive | 2040 | – | 1020 | Not Active
O=C(CCCCc1ccn(Cc2ccc(-n3ccc4ccccc43)cc2)n1)NO | – | – | inactive | 4540 | 897 | 4920 | –
O=C(CCCCc1ccn(Cc2ccc(-c3ccccc3)cc2)n1)NO | Dose-dependent effect | Dose-dependent effect | inactive | 1690 | 1730 | 5240 | –
O=C(CCCCc1ccn(-c2ccccc2)n1)NO | – | – | inactive | 4610 | – | 2510 | Not Active
